The source of these data is ChEMBL document CHEMBL2331279, “Rational design and synthesis of 4-substituted 2-pyridin-2-ylamides with inhibitory effects on SH2 domain-containing inositol 5'-phosphatase 2 (SHIP2)” (Eur J Med Chem, 2013).

Each structure is given as a SMILES string. Active and inactive are the calls of the source. No cut-off for these calls is given here.

Series [1] has as its system Mus musculus. Nature of the series: Antidiabetic activity in db/db mouse assessed as decrease in HOMA-R index of insulin resistance at 300 mg/kg, po bid for 12 to 13 days. On the set-up: dose 300 mg/kg. Type of series: functional, organism-based.
Series [2] concerns Mus musculus. Nature of the series: Decrease in PEPCK gene expression in db/db mouse liver at 300 mg/kg, po bid for 12 to 13 days by real time RT-PCR analysis. The class given is functional, organism-based. On the set-up: dose 300 mg/kg. The procedure, abridged:
(§1)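 db/db mice dosed orally twice daily with 300 mg/kg or vehicle for 12-13 days, then fasted overnight and liver removed. Gluconeogenic gene mRNA measured by SYBR-green real-time PCR and expressed as fold change versus vehicle. Mean ± SE, n=7-8; ANOVA with Bonferroni test.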

Series [3] deals with Mus musculus. As to the kind of experiment: Toxicity in C57BL/6J mouse assessed as epididymal white adipose tissue weight at 300 mg/kg, po bid for 12 to 13 days measured on day 15 (reference value: 0.03 +/-0.0 gms). Details: dose 300 mg/kg, route oral. The class given is organism-based. The note with it: in vivo.
For series [4], the system named is Mus musculus. Nature of the series: Antidiabetic activity in db/db mouse assessed as decrease in glucose area under curve at 300 mg/kg, po bid for 10 days by glucose tolerance test relative vehicle treated control. Type of series: functional. The note with it: 240 h. The essentials: (§2)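 Male mice, 8 weeks old, dosed orally twice daily with 300 mg/kg in 0.5% methylcellulose, or vehicle, for 13 days (C57BL/6J) or 10 days (db/db). After a 6 h fast, glucose 2 g/kg given ip. Tail-vein blood sampled at set times and plasma glucose measured by glucometer. AUC calculated. Mean ± SE, n=5-8; ANOVA with Bonferroni test versus vehicle.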

For series [5], the target named is T1, Phosphatidylinositol 3,4,5-trisphosphate 5-phosphatase 2 (Rattus norvegicus) (UniProt Q9WVR3).
T1 sequence (whole entry): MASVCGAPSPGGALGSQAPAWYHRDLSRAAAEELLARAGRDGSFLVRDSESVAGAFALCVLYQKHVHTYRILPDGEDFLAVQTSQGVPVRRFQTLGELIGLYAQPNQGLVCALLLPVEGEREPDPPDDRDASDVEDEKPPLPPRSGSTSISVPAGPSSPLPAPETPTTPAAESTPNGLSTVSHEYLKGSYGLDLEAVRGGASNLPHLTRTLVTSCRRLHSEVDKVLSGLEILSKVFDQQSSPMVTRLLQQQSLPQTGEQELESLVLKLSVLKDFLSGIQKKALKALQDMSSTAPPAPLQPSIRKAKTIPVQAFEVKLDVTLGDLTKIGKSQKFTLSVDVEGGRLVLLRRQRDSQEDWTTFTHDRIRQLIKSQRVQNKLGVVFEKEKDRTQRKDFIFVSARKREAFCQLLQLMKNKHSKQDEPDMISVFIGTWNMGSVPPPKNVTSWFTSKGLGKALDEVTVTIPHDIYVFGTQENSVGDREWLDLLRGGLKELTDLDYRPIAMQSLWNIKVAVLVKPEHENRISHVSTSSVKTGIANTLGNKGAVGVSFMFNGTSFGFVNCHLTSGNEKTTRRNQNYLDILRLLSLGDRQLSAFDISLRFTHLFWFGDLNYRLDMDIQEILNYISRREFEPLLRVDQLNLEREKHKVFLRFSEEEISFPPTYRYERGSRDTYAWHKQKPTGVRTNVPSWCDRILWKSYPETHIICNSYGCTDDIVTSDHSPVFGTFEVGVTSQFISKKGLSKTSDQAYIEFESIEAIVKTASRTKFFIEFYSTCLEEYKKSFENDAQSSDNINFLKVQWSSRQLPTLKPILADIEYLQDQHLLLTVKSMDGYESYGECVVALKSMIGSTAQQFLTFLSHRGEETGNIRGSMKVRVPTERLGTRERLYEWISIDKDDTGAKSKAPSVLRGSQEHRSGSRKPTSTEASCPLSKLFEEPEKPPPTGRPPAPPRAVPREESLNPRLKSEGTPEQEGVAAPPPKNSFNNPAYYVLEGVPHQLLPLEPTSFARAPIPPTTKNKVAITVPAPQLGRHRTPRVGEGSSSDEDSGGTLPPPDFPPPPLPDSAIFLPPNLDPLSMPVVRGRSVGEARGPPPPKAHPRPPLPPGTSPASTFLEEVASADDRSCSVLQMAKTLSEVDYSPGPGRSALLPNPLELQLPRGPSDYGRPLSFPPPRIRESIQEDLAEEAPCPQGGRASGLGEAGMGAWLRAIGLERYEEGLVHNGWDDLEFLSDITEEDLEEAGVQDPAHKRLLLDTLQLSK
Nature of the series: Inhibition of SHIP2 in TNF alpha-treated Sprague-Dawley rat cortical neuron assessed as potentiation of insulin-stimulated Akt phosphorylation at Thr308 at 10 uM treated for 15 mins after TNF alpha challenge for 3 days and prior to insulin stimulation measured after 5 mins by Western blot analysis relative to untreated control.

Series [6] has as its system Mus musculus. Nature of the series: Antidiabetic activity in db/db mouse assessed as fasting plasma glucose level at 300 mg/kg, po bid for 12 to 13 days measured on day 12 to 13 (reference value: 106 +/-6 mg/dl). Type of series: functional.
For series [7], the system named is Mus musculus. Nature of the series: Toxicity in C57BL/6J mouse assessed as serum insulin level at 300 mg/kg, po bid for 12 to 13 days measured on day 15 (reference value: 0.25 +/-0.11 ng/ml). The class given is organism-based. Details: dose 300 mg/kg, route oral. The note with it: in vivo.
Series [8] has as its system Mus musculus. As to the kind of experiment: Toxicity in db/db mouse assessed as epididymal white adipose tissue weight at 300 mg/kg, po bid for 12 to 13 days measured on day 12 to 13 (reference value: 1.82 +/-0.1 gms). Type of series: organism-based. On the set-up: dose 300 mg/kg, route oral. The settings on record: in vivo.
The subject of series [9] is Mus musculus. As to the kind of experiment: Toxicity in C57BL/6J mouse assessed as effect on glucose tolerance at 300 mg/kg, po bid for 13 days by glucose tolerance test. The note with it: in vivo, 312 h. On the set-up: dose 300 mg/kg, route oral. The class given is organism-based. The essentials: as §2
Series [10] deals with Mus musculus. As to the kind of experiment: Toxicity in C57BL/6J mouse assessed as food intake at 300 mg/kg, po bid for 12 to 13 days measured on day 10 (reference value: 3.72 +/-0.23 gms/day). Type of series: organism-based. On the set-up: dose 300 mg/kg, route oral. The settings on record: in vivo.
Series [11] concerns Mus musculus. As to the kind of experiment: Decrease in glucose-6-phosphatase gene expression in db/db mouse liver at 300 mg/kg, po bid for 12 to 13 days by real time RT-PCR analysis. The class given is functional, organism-based. On the set-up: dose 300 mg/kg. The essentials:
as §1
A general note: Real-time PCR tracks product formation cycle by cycle.

Series [12] concerns Mus musculus. Nature of the series: Toxicity in C57BL/6J mouse assessed as body weight at 300 mg/kg, po bid for 12 to 13 days measured on day 10 (reference value: 23.2 +/-0.4 gms). Type of series: organism-based. On the set-up: dose 300 mg/kg, route oral. The settings on record: in vivo.

The term inhibition in vivo denotes the percentage by which the read-out fell short of the control.

Consider `O=C(Cc1c(F)cccc1F)Nc1cc(OCc2ccc(Cl)cc2)ccn1`, for which the inhibition result in the series on Mus musculus [1], in the series on Mus musculus [2] and in the series with Mus musculus [11] was “Active” throughout. Further, the Activity in the series with Mus musculus [3] is 0.02 g; in the series on Mus musculus [6], 83 mg/dL; with Mus musculus [7], 0.21 ng/mL; with Mus musculus [8] it was 1.86 g; with Mus musculus [9], “Non-toxic”; in the series on Mus musculus [10], 3.94 g/day. Also, the Activity with Mus musculus [12] is 23.4 g. The inhibition in vivo at 300 mg/kg with Mus musculus [4] was found to be 16%. Moreover, in series [5], the fold change (FC) was 2.2.
In the case of `C[C@H](NC(=O)c1sccc1OCc1ccc(Cl)cc1)c1ccccc1`, the inhibition entry with Mus musculus [1], in the series with Mus musculus [2] and in the series on Mus musculus [11] was “Active” throughout. Further, the Activity was 0.02 g in the series on Mus musculus [3]; 77 mg/dL with Mus musculus [6]; 0.1 ng/mL with Mus musculus [7]; 1.75 g with Mus musculus [8]; “Non-toxic” in the series on Mus musculus [9]; 4.1 g/day with Mus musculus [10]. For the same molecule, the Activity in the series on Mus musculus [12] was 23 g. In the series on Mus musculus [4], the inhibition in vivo at 300 mg/kg came to 14%. In addition, the fold change (FC) in [5] stood at 1.5.
